Test results from ChEMBL document CHEMBL1133629, “Cholic acid derivatives as 1,2,4,5-tetraoxane carriers: structure and antimalarial and antiproliferative activity” (J Med Chem, 2000).

Tests used:
[1] = Antiproliferative activity in Fem-X of Human melanoma; assay type: functional
Outline: (§1)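 Cells were maintained as monolayers at 37 °C, 5% CO2, in RPMI-1640 with 10% heat-inactivated FBS, 25 mM Hepes, pH 7.2. They were seeded at 2000 cells/well in triplicate, and five concentrations were added 20 h later from 8 mM DMSO stocks; DMSO-only controls. MTT was added at 72 h for 4 h, then SDS/HCl, with OD570 read the next day. Blank-corrected survival vs control; IC50 = 50% survival inhibition.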

HeLa = experiment: Antiproliferative activity in HeLa cells of Human cervix carcinoma; assay type: functional, cell-based; outline: as §1
Plasmodium falciparum [2] = experiment: Antimalarial activity in Plasmodium falciparum Indochina W2; assay type: functional, organism-based
Outline: (§2)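 P. falciparum clones in human erythrocytes at 0.2% parasitemia and 1% hematocrit, in RPMI-1640 without folate or PABA plus 10% heat-inactivated human plasma. Compounds were diluted 2-fold 11 times ([…] range). Incubation was at 37 °C under 5% CO2/5% O2/90% N2, with [3H]hypoxanthine added at 42 h and 24 h further (66 h total). Cells were freeze-lysed, harvested and scintillation-counted; IC50 by nonlinear logistic dose-response fit.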

Plasmodium falciparum [3] = experiment: Antimalarial activity against Plasmodium falciparum African D6; assay type: functional, organism-based; outline: as §2
CCRF-CEM = experiment: Antiproliferative activity as Growth inhibition in CCRF-CEM Leukemia cell line; assay type: functional; conditions: Homo sapiens
Outline: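 NCI 60-cell-line screen: 48-h continuous drug exposure, growth measured by sulforhodamine B protein assay. GI50 is the interpolated concentration giving +50 percentage growth.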

[4] = Selectivity, ratio of PHA-stimulated PBMC to D6 clone; assay type: functional
[5] = Selectivity, ratio of PHA-stimulated PBMC to PBMC; assay type: functional
[6] = Cytotoxic activity against phytohemagglutininin (PHA)-stimulated peripheral blood mononuclear cells (PBMC) inhibition; assay type: functional; conditions: Homo sapiens; read-out: Cytotoxicity IC50
Outline: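 PBMC were isolated from heparinized blood of three healthy volunteers by density-gradient centrifugation and seeded at 100 000 cells/well in RPMI-based medium. Stimulated cultures received PHA at 5 µg/mL final; non-stimulated cultures received none. Compound dilutions were added 2 h later in triplicate, with medium-only controls. IC50 was determined for each donor.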

FM3A = experiment: Antiproliferative activity in Mouse mammary tumor FM3A; assay type: functional, cell-based
Plasmodium falciparum [7] = experiment: Antimalarial activity in Plasmodium falciparum FCR3; assay type: functional, organism-based

Compound | IC50 [1] | IC50 (HeLa; Homo sapiens, HeLa) | IC50 (Plasmodium falciparum [2]) | IC50 (Plasmodium falciparum [3]) | GI50 (CCRF-CEM) | Ratio [4] | Ratio [5] | CC50 [6] | EC50 (FM3A) | EC50 (Plasmodium falciparum [7]) | IC50 (HeLa; hela)
COC(=O)CCC(C)[C@H]1CC[C@H]2[C@@H]3[C@H](OC(C)=O)C[C@@H]4C[C@]5(CC[C@]4(C)[C@H]3C[C@H](OC(C)=O)[C@]12C)OO[C@]1(CC[C@@]2(C)[C@H](C[C@@H](OC(C)=O)[C@@H]3[C@@H]2C[C@H](OC(C)=O)[C@]2(C)[C@@H](C(C)CCC(=O)OC)CC[C@@H]32)C1)OO5 (some centres not stated) | 19.5 µM | 20.5 µM | > 0.096 µM | > 0.096 µM | – | – | – | – | – | – | –
CC(=O)O[C@H]1C[C@H]2[C@@H]([C@H](OC(C)=O)C[C@@H]3C[C@]4(CC[C@@]32C)OO[C@]2(CC[C@@]3(C)[C@H](C[C@@H](OC(C)=O)[C@@H]5[C@@H]3C[C@H](OC(C)=O)[C@]3(C)[C@@H](C(C)CCC(N)=O)CC[C@@H]53)C2)OO4)[C@@H]2CC[C@H](C(C)CCC(N)=O)[C@@]12C (some centres not stated) | 6.2 µM | 6 µM | 0.0593 µM | 0.129 µM | – | – | – | – | – | – | –
COC(=O)CCC(C)[C@H]1CC[C@H]2[C@@H]3[C@H](OC(C)=O)C[C@@H]4C[C@]5(CC[C@]4(C)[C@H]3C[C@H](OC(C)=O)[C@]12C)OO[C@@]1(CC[C@@]2(C)[C@H](C[C@@H](OC(C)=O)[C@@H]3[C@@H]2C[C@H](OC(C)=O)[C@]2(C)[C@@H](C(C)CCC(=O)OC)CC[C@@H]32)C1)OO5 (some centres not stated) | > 29 µM | > 29 µM | > 0.096 µM | > 0.096 µM | 14.8 µM | – | – | – | – | – | –
CC(=O)O[C@H]1C[C@H]2[C@@H]([C@H](OC(C)=O)C[C@@H]3C[C@]4(CC[C@@]32C)OO[C@@]2(CC[C@@]3(C)[C@H](C[C@@H](OC(C)=O)[C@@H]5[C@@H]3C[C@H](OC(C)=O)[C@]3(C)[C@@H](C(C)CCC(=O)O)CC[C@@H]53)C2)OO4)[C@@H]2CC[C@H](C(C)CCC(=O)O)[C@@]12C (some centres not stated) | 0.0042 µM | 0.0052 µM | > 0.099 µM | > 0.099 µM | 0.0012 µM | – | – | – | – | – | –
CCCNC(=O)CCC(C)[C@H]1CC[C@H]2[C@@H]3[C@H](OC(C)=O)C[C@@H]4C[C@]5(CC[C@]4(C)[C@H]3C[C@H](OC(C)=O)[C@]12C)OO[C@@]1(CC[C@@]2(C)[C@H](C[C@@H](OC(C)=O)[C@@H]3[C@@H]2C[C@H](OC(C)=O)[C@]2(C)[C@@H](C(C)CCC(=O)NCCC)CC[C@@H]32)C1)OO5 (some centres not stated) | 23 µM | 33 µM | 0.0604 µM | 0.00929 µM | – | 10333 | >10700 | 96 µM | – | – | –
CC(=O)O[C@H]1C[C@H]2[C@@H]([C@H](OC(C)=O)C[C@@H]3C[C@]4(CC[C@@]32C)OO[C@]2(CC[C@@]3(C)[C@H](C[C@@H](OC(C)=O)[C@@H]5[C@@H]3C[C@H](OC(C)=O)[C@]3(C)[C@@H](C(C)CCC(=O)O)CC[C@@H]53)C2)OO4)[C@@H]2CC[C@H](C(C)CCC(=O)O)[C@@]12C (some centres not stated) | 0.0076 µM | 0.0092 µM | > 0.099 µM | > 0.099 µM | – | – | – | – | – | – | –
CCCNC(=O)CCC(C)[C@H]1CC[C@H]2[C@@H]3[C@H](OC(C)=O)C[C@@H]4C[C@]5(CC[C@]4(C)[C@H]3C[C@H](OC(C)=O)[C@]12C)OO[C@]1(CC[C@@]2(C)[C@H](C[C@@H](OC(C)=O)[C@@H]3[C@@H]2C[C@H](OC(C)=O)[C@]2(C)[C@@H](C(C)CCC(=O)NCCC)CC[C@@H]32)C1)OO5 (some centres not stated) | 94 µM | 0.166 µM | 0.0301 µM | 0.0201 µM | 0.1 µM | 12500 | >15900 | 251 µM | – | – | –
CC(=O)O[C@H]1C[C@H]2[C@@H]([C@H](OC(C)=O)C[C@@H]3C[C@]4(CC[C@@]32C)OO[C@@]2(CC[C@@]3(C)[C@H](C[C@@H](OC(C)=O)[C@@H]5[C@@H]3C[C@H](OC(C)=O)[C@]3(C)[C@@H](C(C)CCC(N)=O)CC[C@@H]53)C2)OO4)[C@@H]2CC[C@H](C(C)CCC(N)=O)[C@@]12C (some centres not stated) | 3.1 µM | 3.7 µM | 0.0188 µM | 0.0237 µM | 0.97 µM | – | – | – | – | – | –
C[C@@H]1CC[C@H]2[C@@H](C)C(=O)O[C@@H]3O[C@@]4(C)CC[C@@H]1[C@]32OO4 [ARTEMISININ] | – | – | 0.0073 µM | 0.0086 µM | – | – | – | – | 10 µM | 0.0078 µM | –
CISPLATIN | – | – | – | – | – | – | – | – | – | – | 0.0035 µM
